# Measurements from ChEMBL document CHEMBL3774373, “Activity and Predicted Nephrotoxicity of Synthetic Antibiotics Based on Polymyxin B” (J Med Chem, 2016).
# Numbered stars: 1 amine (or outer) side, 2 acyl side, 3 side chain; on linkers, the order of the positions; unused ones are H or OH. Bridge positions count the residues as written; N and C are the ends. Square brackets hold non-standard residues; d marks the D form. Peptide text beside a SMILES is read from it. * marks the point of attachment. X1 = c1ccc(-c2ccc(N*)cc2)cc1; Octanoyl = CCCCCCCC(=O)*; Dab = NCC[C@H](N)C(=O)O; CO = O=C([*:1])[*:2]
# Assays:
# [1] = system: Escherichia coli; assay: Antibacterial activity against Escherichia coli ATCC 25922 after 18 hrs by 2 fold serial dilution method; type: functional; conditions: ATCC 25922, 18 h
# Outline: (§1)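 Overnight cultures in nutrient or Mueller Hinton broth at 37 °C with shaking, diluted 50-fold into fresh MHB and grown 1.5–3 h to mid-log. Inoculum 5×10^5 CFU/mL in 2-fold serial dilutions, final range 32 to 0.015 μg/mL. MIC read visually after 18 h at 37 °C as the lowest concentration with no visible growth.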
# [2] = system: Klebsiella pneumoniae; assay: Antibacterial activity against Klebsiella pneumoniae ATCC 13883 after 18 hrs by 2 fold serial dilution method; type: functional; conditions: ATCC 13883, 18 h; outline: as §1
# [3] = system: Klebsiella pneumoniae; assay: Antibacterial activity against multidrug resistant Klebsiella pneumoniae ATCC 700603 after 18 hrs by 2 fold serial dilution method; type: functional; conditions: Klebsiella pneumoniae, 700603, 18 h
# Outline: (§2)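 Overnight cultures at 37 °C in nutrient or Mueller Hinton broth with shaking were diluted 50-fold in MHB and grown 1.5–3 h to mid-log phase. The inoculum was 5×10^5 CFU/mL in MHB. Compounds were 2-fold serially diluted, final 32 to 0.015 μg/mL. After 18 h at 37 °C, the MIC was read visually as the lowest concentration with no visible growth.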
# [4] = system: Klebsiella pneumoniae; assay: Antibacterial activity against Klebsiella pneumoniae ATCC BAA-2146 expressing NDM-1 after 18 hrs by 2 fold serial dilution method; type: functional; conditions: ATCC BAA-2146, 18 h; outline: as §2
# [5] = system: Acinetobacter baumannii; assay: Antibacterial activity against Acinetobacter baumannii ATCC 19606 after 18 hrs by 2 fold serial dilution method; type: functional; conditions: ATCC 19606, 18 h; outline: as §1
# [6] = system: Pseudomonas aeruginosa; assay: Antibacterial activity against Pseudomonas aeruginosa ATCC 27853 after 18 hrs by 2 fold serial dilution method; type: functional; conditions: ATCC 27853, 18 h; outline: as §1
# [7] = system: Pseudomonas aeruginosa; assay: Antibacterial activity against clinical isolate polymyxin resistant Pseudomonas aeruginosa FADDI-PA070 after 18 hrs by 2 fold serial dilution method; type: functional; conditions: FADDI-PA070, 18 h
# Outline: (§3)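 Polymyxin-resistant clinical isolates were grown overnight at 37 °C in NB or MHB with shaking, diluted 50-fold in MHB and grown 1.5–3 h to mid-log phase. The inoculum was 5×10^5 CFU/mL. Compounds were 2-fold broth serial dilutions, final 32 to 0.015 μg/mL; the polymyxin controls ran 128–0.06 μg/mL. The MIC was the lowest concentration with no visible growth after 18 h at 37 °C.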
# [8] = system: Pseudomonas aeruginosa; assay: Antibacterial activity against clinical isolate polymyxin resistant Pseudomonas aeruginosa PA9704 after 18 hrs by 2 fold serial dilution method; type: functional; conditions: PA9704, 18 h; outline: as §3
# [9] = system: Acinetobacter baumannii; assay: Antibacterial activity against clinical isolate carbapenem and polymyxin resistant Acinetobacter baumannii Ptyela 100734512:2 after 18 hrs by 2 fold serial dilution method; type: functional; conditions: Ptyela 100734512:2, 18 h; outline: as §3
# [10] = system: Klebsiella pneumoniae; assay: Antibacterial activity against clinical isolate carbapenem and polymyxin resistant Klebsiella pneumoniae Koprana 100650661:1 after 18 hrs by 2 fold serial dilution method; type: functional; conditions: Koprana 100650661:1, 18 h; outline: as §3
# [11] = system: Klebsiella pneumoniae; assay: Antibacterial activity against clinical isolate carbapenem and polymyxin resistant Klebsiella pneumoniae 138-16357-20362 after 18 hrs by 2 fold serial dilution method; type: functional; conditions: 138-16357-20362, 18 h; outline: as §3
# [12] = system: Escherichia coli; assay: Antibacterial activity against Escherichia coli after 24 hrs by macrobroth dilution method; type: functional
# [13] = system: Pseudomonas aeruginosa; assay: Antibacterial activity against Pseudomonas aeruginosa after 24 hrs by macrobroth dilution method; type: functional
# [14] = system: Staphylococcus aureus; assay: Antibacterial activity against Staphylococcus aureus after 24 hrs by macrobroth dilution method; type: functional
# [15] = (§4) Cytotoxicity against human HepG2 cells after 24 hrs by resazurin assay; type: cell-based; conditions: HepG2 cells
# [16] = system: Staphylococcus aureus; assay: microbe, parasite or virus in culture; conditions: ATCC 25923, 18 h
# [17] = system: Escherichia coli; assay: Antibacterial activity against Escherichia coli ATCC 26 after 18 hrs by 2 fold serial dilution method; type: functional; conditions: ATCC 26, 18 h; outline: as §2
# [18] = (§5) Cytotoxicity against HEK293 cells after 24 hrs by resazurin assay; type: cell-based; conditions: human, HEK293 cells
# [19] = Cytotoxicity against HK2 cells assessed as LDH release by Western blot analysis; type: cell-based, HK-2; conditions: human
# [20] = Cytotoxicity against HK2 cells assessed as GGT release by Western blot analysis; type: cell-based, HK-2; conditions: human
# [21] = system: HepG2; assay: as §4; type: cell-based; conditions: hepg2, 24 h
# [22] = system: HEK293; assay: as §5; type: cell-based; conditions: human, hek293, 24 h
# [23] = primary human renal proximal tubule epithelial cells, read-out: CC50
Compound,MIC [1],MIC [2],MIC [3],MIC [4],MIC [5],MIC [6],MIC [7],MIC [8],MIC [9],MIC [10],MIC [11],CC50 at 24 h [15],MIC [16],further results
CCCCCCCC(=O)N[C@@H](CCN)C(=O)N[C@H](C(=O)N[C@@H](CCN)C(=O)N[C@H]1CCNC(=O)[C@H]([C@@H](C)O)NC(=O)[C@H](CCNC(=O)[C@@H](N)CCCNC(=N)N)NC(=O)[C@H](CCN)NC(=O)[C@H](CC(C)C)NC(=O)[C@@H](Cc2ccccc2)NC(=O)[C@H](CCN)NC1=O)[C@@H](C)O (Octanoyl-[Dab]T[Dab][Dab][Dab][dF]L[Dab][Dab](Arg)T; lactam 4-C),32 µg/mL,32 µg/mL,8 µg/mL,8 µg/mL,16 µg/mL,32 µg/mL,> 32 µg/mL,> 32 µg/mL,> 32 µg/mL,> 32 µg/mL,> 32 µg/mL,> 300 µM,> 32 µg/mL,MIC [12]: 0.16 µg/mL; MIC [13]: 0.03 µg/mL; MIC [14]: 2 µg/mL
CC(C)C[C@@H]1NC(=O)[C@@H](Cc2ccccc2)NC(=O)[C@H](CCN)NC(=O)[C@@H](NC(=O)[C@H](CCN)NC(=O)[C@@H](NC(=O)[C@H](CCN)NC(=O)Nc2ccc(-c3ccccc3)cc2)[C@@H](C)O)CCNC(=O)[C@H]([C@@H](C)O)NC(=O)[C@H](CCN)NC(=O)[C@H](CCN)NC1=O ({X1-CO}-[Dab]T[Dab][Dab][Dab][dF]L[Dab][Dab]T; lactam 4-C),2 µg/mL,2 µg/mL,2 µg/mL,1 µg/mL,1 µg/mL,1 µg/mL,16 µg/mL,8 µg/mL,16 µg/mL,16 µg/mL,> 32 µg/mL,316 µM,32 µg/mL,"MIC [17]: 2.5 µg/mL; CC50 at 24 h [18]: > 300 µM; CC50 [19, 23]: > 128 µg/mL; CC50 [20, 23]: > 128 µg/mL"
GENTAMICIN,–,–,–,–,–,–,–,–,–,–,–,–,–,CC50 [21]: > 300 µM; CC50 [22]: > 300 µM; CC50 ([19]; hk-2): 33 µg/mL; CC50 ([20]; hk-2): 33 µg/mL
